# Experimental data pooled from the literature.
# Each line is one published result; the experiments were not run side by side.
# Target: RAC-beta serine/threonine-protein kinase (AKT2, Homo sapiens, UniProt P31751)
Compound,read-out,action,method,tested at,measurement,value
Cc1c(C(=O)O)cc(-c2ccc(C3CCNCC3)cc2)c2ccc(-c3ccc(C(F)(F)F)cc3)cc12,binding,,competition with immobilised ligand,1 µM,remaining binding,100%
N#CCCc1ccc2c(c1)-c1[nH]c3ccc([N+](=O)[O-])cc3c1CC(=O)N2,cell-free assay,,,0.5 µM,remaining signal,100%
CC/C(=N\NC(=O)NCc1cccc(O)c1)c1ccc(O)c(C)c1O,enzyme activity,inhibitor,,0.1 µM,inhibition,0.2%
Cc1ccc(C(=O)NCc2ccsc2)cc1C#Cc1cn(C(C)C)c2ncnc(N)c12,enzyme activity,inhibitor,,1 µM,activity vs control,99%
CC(C)(O)[C@H]1CC[C@H](Nc2ccc3ncc(-c4cccc(C(F)(F)F)c4)n3n2)CC1,enzyme activity,inhibitor,,1 µM,remaining activity,102%
CCC(=O)N[C@H]1CC[C@@H](C(=O)N(C)c2ccc(-c3nc4ccccc4o3)cc2)C1,cell-free assay,,competition with immobilised ligand,1 µM,remaining binding,89%
O=C(Nc1cnn(-c2csc(C(=O)NC3COC3)c2)c1)Nc1c(F)cccc1Cl,enzyme activity,inhibitor,,5 µM,remaining activity,104%
O=C1Nc2ccc(Cl)cc2C1=Cc1cc(Cl)c(O)c(Cl)c1,cell-free assay,,,0.5 µM,remaining signal,93.9%
CC(C)(C)c1nc(-c2cccc(NS(=O)(=O)c3c(F)cccc3F)c2F)c(-c2ccnc(N)n2)s1,enzyme activity,inhibitor,radiometric,1 µM,remaining activity,91%
Oc1cccc(-c2nc(N3CCOCC3)c3oc4ncccc4c3n2)c1,enzyme activity,inhibitor,,10 µM,remaining activity,114%
COc1cc(Cl)c(C(=O)N[C@@H](CN[C@H]2CC[C@@H](N)CC2)Cc2ccc(C#N)cc2)cc1-c1ccc(CN[C@H](C)c2ccc(C)cc2)o1,enzyme activity,inhibitor,,1 µM,remaining activity,65%
Cn1c(=O)n(-c2ccc(C(C)(C)C#N)cc2)c2c3cc(-c4cnc5ccccc5c4)ccc3ncc21,enzyme activity,inhibitor,,10 µM,remaining activity,106%
CCCOc1ccc(OC)c(F)c1C(=O)c1ccc(C(=O)N[C@@H]2CNC[C@H]2NC(=O)c2ccc3[nH]ncc3c2)cc1,enzyme activity,inhibitor,,10 µM,remaining activity,49%
COc1ccc2c(c1)O[C@H](c1ccc(OC)c(OC)c1)C[C@@H]2NC(=O)C1(c2ccc3c(c2)OC(F)(F)O3)CC1,cell-free assay,,competition with immobilised ligand,1 µM,remaining binding,96%
C=CC(=O)Nc1cc(Nc2nccc(Nc3cc(Cl)c(F)cc3C(C)(C)O)n2)c(OC)cc1N1CC[C@@H](N(C)C)C1,enzyme activity,inhibitor,,1 µM,inhibition,-10%
CCN(CC)c1ccc(C2=NNC(=O)CC2C)cc1[N+](=O)[O-] (stereo not drawn),enzyme activity,inhibitor,,10 µM,remaining activity,101%
Cc1nccc(COC(=O)N2C[C@@H]3[C@@H](CNC(=O)c4ccc5[nH]nnc5c4)[C@@H]3C2)n1,cell-free assay,,competition with immobilised ligand,1 µM,remaining binding,98%
Nc1nc(NC2CCCCC2)sc1C(=O)c1ccccc1,enzyme activity,inhibitor,,10 µM,remaining activity,73%
C[C@@]1(Cc2ccc(C#N)cc2)C(=O)N(c2cc(Cl)cc(Cl)c2)c2ncc(C(=O)NC3(c4nc(C5CCC5)no4)CC3)n21,cell-free assay,,competition with immobilised ligand,1 µM,remaining binding,100%
O=S(=O)(NCCNC/C=C/c1ccc(Br)cc1)c1cccc2cnccc12,cell-free assay,,,0.5 µM,remaining signal,75.4%
COc1cc2ncnc(Nc3ccc(Oc4ccccc4)c(C)c3C)c2cc1OC,enzyme activity,inhibitor,,1 µM,inhibition,1%
O=C1NC(=O)c2cc(Nc3ccc(F)cc3)c(Nc3ccc(F)cc3)cc21,cell-free assay,,,0.5 µM,remaining signal,95.1%
Nc1nc(Nc2ccccc2)sc1C(=O)c1c(F)cccc1F,enzyme activity,inhibitor,,10 µM,remaining activity,85%
Cc1ccc(-n2nc(C(C)(C)C)cc2NC(=O)Nc2ccc(OCCN3CCOCC3)c3ccccc23)cc1,enzyme activity,inhibitor,,10 µM,inhibition,-15%
O=C(NS(=O)(=O)c1ccc(NCC2CCOCC2)c([N+](=O)[O-])c1)c1ccc(N2CCN(Cc3ccc(C(F)(F)F)cc3-c3ccc(Cl)cc3)CC2)cc1Oc1cnc2[nH]ccc2c1,cell-free assay,,competition with immobilised ligand,1 µM,remaining binding,100%
COc1cc(Nc2cnc(C#N)c(O[C@H](C)CN(C)C)n2)ncc1-c1cnn(C)c1,enzyme activity,inhibitor,radiometric,1 µM,remaining activity,81%
c1ccc(N2CCN(Cc3nc4ccccc4[nH]3)CC2)nc1,binding,,competition with immobilised ligand,1 µM,remaining binding,100%
CCCS(=O)(=O)Nc1ccc(F)c(C(=O)c2c[nH]c3ncc(-c4ccc(Cl)cc4)cc23)c1F,enzyme activity,inhibitor,,1 µM,inhibition,< 10%
CNC(=O)c1ccc(Nc2ncc(C(F)(F)F)c(NCc3nccnc3N(C)S(C)(=O)=O)n2)cc1,cell-free assay,,competition with immobilised ligand,0.1 µM,remaining binding,77%
Cc1sc(C(=O)NC2COC2)cc1-n1cc(NC(=O)Nc2c(F)cccc2Cl)cn1,enzyme activity,inhibitor,,10 µM,remaining activity,88.9%
